For one experiment, the target named is T1, DCLK2 (Homo sapiens, UniProt Q8N568).
T1 sequence (Q8N568 1-766): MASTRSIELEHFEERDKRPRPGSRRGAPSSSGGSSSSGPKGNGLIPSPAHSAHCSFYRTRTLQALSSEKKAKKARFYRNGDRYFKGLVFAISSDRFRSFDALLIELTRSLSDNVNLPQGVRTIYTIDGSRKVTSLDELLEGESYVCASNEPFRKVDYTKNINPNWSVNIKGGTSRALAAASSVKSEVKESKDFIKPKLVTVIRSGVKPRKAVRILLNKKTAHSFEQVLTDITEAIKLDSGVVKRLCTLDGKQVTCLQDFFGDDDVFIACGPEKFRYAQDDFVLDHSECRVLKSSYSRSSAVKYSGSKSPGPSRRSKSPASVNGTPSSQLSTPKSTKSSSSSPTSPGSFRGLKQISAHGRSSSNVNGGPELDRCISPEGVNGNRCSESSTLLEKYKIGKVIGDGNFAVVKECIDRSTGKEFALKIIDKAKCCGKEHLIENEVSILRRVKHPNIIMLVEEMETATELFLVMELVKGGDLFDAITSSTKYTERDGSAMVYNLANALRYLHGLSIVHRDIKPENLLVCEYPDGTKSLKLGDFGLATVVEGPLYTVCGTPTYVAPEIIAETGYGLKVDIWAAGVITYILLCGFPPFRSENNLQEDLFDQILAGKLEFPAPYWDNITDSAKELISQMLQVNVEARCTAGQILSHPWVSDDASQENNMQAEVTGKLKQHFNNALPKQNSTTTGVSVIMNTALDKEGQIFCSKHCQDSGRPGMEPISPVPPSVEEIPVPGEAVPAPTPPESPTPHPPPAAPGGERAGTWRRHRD
In words: 33P-ATP DCLK2 kinase assay. The format is biochemical. The procedure, abridged:
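Radiometric 33P-ATP assay run by a contract lab. […] Test compound in 12-point dose response, top concentration 10 μM. Values are the mean of n = 3 biologically independent samples.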

A further experiment has as its system PANFR0172_T3. In words: Patient-derived pancreatic organoid viability, PANFR0172_T3. In kind it is cell-based, human. To be noted: read-out: PANFR0172_T3 3D organoid culture IC50. The method, boiled down:
(§1)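 Patient-derived PDAC organoids were dissociated to single cells and plated at 1000 viable cells/well in complete organoid medium with 10% Matrigel, in ultra-low-attachment 384-well plates. After 24 h, compound was added by digital dispenser, then 7 days incubation. Read-out was CellTiter-Glo 3D luminescence after 1 h shaking at room temperature, normalized to DMSO wells for each culture.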

Another experiment concerns the target T2, DCLK1 (Homo sapiens, UniProt O15075).
T2 sequence (O15075 1-740): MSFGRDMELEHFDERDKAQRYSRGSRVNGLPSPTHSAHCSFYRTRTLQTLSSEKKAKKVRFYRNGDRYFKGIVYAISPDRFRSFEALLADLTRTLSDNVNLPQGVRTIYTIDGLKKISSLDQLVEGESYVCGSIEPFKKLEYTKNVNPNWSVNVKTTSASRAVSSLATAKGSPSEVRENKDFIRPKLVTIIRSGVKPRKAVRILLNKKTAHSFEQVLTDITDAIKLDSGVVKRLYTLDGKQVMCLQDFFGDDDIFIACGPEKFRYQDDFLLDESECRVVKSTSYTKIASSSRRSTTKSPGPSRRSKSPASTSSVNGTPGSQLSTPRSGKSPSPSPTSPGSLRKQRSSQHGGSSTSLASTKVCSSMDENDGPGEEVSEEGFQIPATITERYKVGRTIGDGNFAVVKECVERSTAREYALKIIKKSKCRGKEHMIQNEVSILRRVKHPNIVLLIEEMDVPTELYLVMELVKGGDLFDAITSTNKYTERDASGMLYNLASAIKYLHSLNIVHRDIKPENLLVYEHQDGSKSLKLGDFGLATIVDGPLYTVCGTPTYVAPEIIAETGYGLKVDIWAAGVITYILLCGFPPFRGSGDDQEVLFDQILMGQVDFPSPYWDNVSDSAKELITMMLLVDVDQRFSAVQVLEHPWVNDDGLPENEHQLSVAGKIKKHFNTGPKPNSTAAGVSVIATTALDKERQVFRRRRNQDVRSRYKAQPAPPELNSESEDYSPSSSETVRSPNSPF
In words: 33P-ATP DCLK1 kinase assay. The format is biochemical. To be noted: ATP 50 μM (Km).

The subject of the next experiment is PATU-8902 cells. Briefly: Cell viability, 2D-adherent monolayer culture, PATU-8902. In kind it is cell-based, human. To be noted: read-out: PATU-8902 cells 2D monolayer culture IC50. The procedure, abridged:
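PATU-8902 or PATU-8988T cells were plated at 100 cells/well and left overnight to adhere (2D plates) or to form spheroids (ultra-low-attachment 3D spheroid plates). Compound was pin-transferred, then 120 h incubation. Viability by CellTiter-Glo luminescence after 15 min at room temperature, normalized to DMSO-treated wells for each cell line.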

The test system of the next experiment is PANFR0172_T4. Briefly: Patient-derived pancreatic organoid viability, PANFR0172_T4. In kind it is cell-based, human. The conditions noted are these: read-out: PANFR0172_T4 3D organoid culture IC50. The procedure, abridged: as §1
The test system of a further experiment is PATU-8988T cells. In words: Cell viability, 2D-adherent monolayer culture, PATU-8988T. To be noted: 120 h, read-out: PATU-8988T cells 2D monolayer culture IC50. In kind it is cell-based, human. The method, boiled down:
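PATU-8988T and PATU-8902 cells were plated at 100 cells/well in 50 μL media, either adherent (2D) or in ultra-low attachment spheroid plates (3D), overnight. Test compound was pin-transferred and cells were incubated 120 h. Viability was read by CellTiter-Glo luminescence after 15 min at room temperature. Data were normalized to DMSO-treated wells per cell line and fitted.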

The mark [1] stands for this setting: viability, 7 d, P.R. = partial response.

Molecules are shown by their SMILES. Where two headings read alike, the source gives them in different places. Where only a bound is given, the exact number is not on record here.

For the molecule `COc1cc(N2CCN(C)CC2)ccc1Nc1ncc2c(n1)N(C)c1ccccc1C(=O)N2CC(F)(F)F` [DCLK1-IN-1], the concentration for half-maximal inhibition (IC50) (commonly the concentration needed to halve the response being measured) was 0.103 µM at DCLK2; 2.12 µM in the experiment on PANFR0172_T3 (Homo sapiens, 168 h); 0.0572 µM against DCLK1 (DCLK1 kinase assay IC50, 33P-ATP); more than 20 µM in the experiment with PATU-8902 cells (Homo sapiens, PaTu 8902, 120 h); more than 20 µM in the experiment with PANFR0172_T4 (Homo sapiens, 168 h); more than 20 µM with PATU-8988T cells (Homo sapiens, PaTu 8988t).

As to `CCOc1cc(N2CCC(O)CC2)ccc1Nc1ncc2c(n1)N(C)c1ccccc1C(=O)N2C` [XMD8-92], the IC50 is 0.385 µM at DCLK2 (read-out: DCLK2 kinase assay IC50, 33P-ATP, ATP 100 μM (Km)); more than 20 µM in the experiment on PANFR0172_T3 (setting [1]); 0.104 µM at DCLK1 (read-out: DCLK1 kinase assay IC50, 33P-ATP); more than 20 µM in the experiment with PATU-8902 cells (cell viability, 120 h); more than 20 µM in the experiment with PANFR0172_T4 (setting [1]); 2.02 µM in the experiment with PATU-8988T cells (cell viability, P.R. = partial response).

(Values after article PMC7246176 (Nature chemical biology, 2020).)
